Legend:
[1] = test system: C. trachomatis serovar L2; assay: Inclusion forming units; type: cell-based, Chlamydia trachomatis; settings: for impact on chlamydiae (infectious progeny, IFU): added 8 h after infection, 24 h; for inhibitory activity against chlamydiae (Figure 5a): ACP1b at 50 μg/mL, 40 at 50 μg/mL and 5.20 μg/mL
[2] = test system: S. aureus JE2; assay: Broth microdilution antibacterial assay, S. aureus JE2; type: cell-based, Staphylococcus aureus; settings: concentrations up to 256 μg/mL
[3] = test system: human keratinocyte (HaCaT) cells; assay: Cytotoxicity assay; type: cell-based; settings: 50 μg/mL, 24 h
[4] = test system: E. coli K12; assay: Broth microdilution antibacterial assay, E. coli K12; type: cell-based, Escherichia coli; settings: concentrations up to 256 μg/mL
[5] = Metabolic stability in human liver microsomes; type: in vitro ADME; settings: human liver microsomes with NADPH
[6] = test system: Chlamydia; settings: cited from earlier work
[7] = test system: N. meningitidis; settings: cited from earlier work
[8] = cited from earlier work
[9] = test system: C. trachomatis; settings: cited from earlier work
[10] = test system: H. influenzae; settings: cited from earlier work
[11] = test system: E. coli ClpP; settings: cited from earlier work
[12] = target: recombinant ClpP1 and ClpP2 from C. trachomatis L2 (Chlamydia trachomatis serovar D, UniProt O84712+P38002); assay: In vitro casein degradation assay, chlamydial ClpP1/ClpP2; type: biochemical; settings: 6 μM ClpP1 and ClpP2
Outline: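 C-terminal His6-tagged C. trachomatis L2 ClpP1 and ClpP2 (6 μM each) were purified from clpAPX-null E. coli and used without AAA+ chaperone. Enzyme was preincubated with compound or DMSO for 30 min at 32 °C in HEPES pH 7.6/KCl/MgCl2/DTT/glycerol buffer, then 20 μM FITC-casein was added. Fluorescence (ex 490/em 525 nm) was read every 3 min for 3 h. Unlabeled casein digests were run on SDS-PAGE. ≥3 runs, ≥2 protein preparations.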

[13] = test system: ClpP; assay: In vitro casein degradation assay without AAA+ chaperone; type: biochemical; settings: FITC-casein 20 μM, 32°C, 3 h
[14] = test system: epithelial cervix adenocarcinoma (HeLa 229) cells; assay: Cytotoxicity assay; type: cell-based, human; settings: 50 μg/mL, 24 h
[15] = target: mouse ClpP (Mus musculus, UniProt O88696); assay: In vitro casein degradation assay, mouse ClpP; type: biochemical; settings: 1 μM ClpP
Outline: (§1)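 Human or mouse ClpP ORF minus the mitochondrial localization signal was codon-optimised, C-terminally His6-tagged, and expressed and purified from clpAPX-null E. coli. 1 μM enzyme, without AAA+ chaperone, was preincubated 30 min at 32 °C with compound or DMSO in 25 mM HEPES pH 7.6 buffer before adding 20 μM FITC-casein. Fluorescence (ex 490/em 525 nm) was read every 3 min over 3 h. ≥3 runs, ≥2 protein preparations.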

[16] = test system: D. melanogaster; assay: Toxicity; type: in vivo, Drosophila melanogaster; settings: 0.25, 0.5, and 1.0 mM
Outline: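 Eggs from two different crosses collected for 8 hours in culture flasks on solid agar base (5% w/v) topped with live baker's yeast plus sugar.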

[17] = target: human ClpP (Homo sapiens, UniProt Q16740); assay: In vitro casein degradation assay, human ClpP; type: biochemical; settings: 1 μM ClpP
Outline: as §1

[18] = test system: HEp-2 cells; assay: Host cell morphology and viability under phase contrast microscopy; type: cell-based, human; settings: 100 μg/mL
Outline: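 HEp-2 cells grown in DMEM with 2% L-glutamine and 10% FBS at 37 °C, infected with C. trachomatis L2 at MOI 1. Test compound added in triplicate at 8 hpi. After 16 h (24 h total incubation), host cell morphology and viability inspected by phase contrast microscopy against untreated control cells.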

[19] = target: recombinant ClpP from E. coli (Escherichia coli, UniProt P0A6G7); assay: In vitro casein degradation assay, E. coli ClpP; type: biochemical; settings: 1 or 0.1 (40 only) μM ClpP
Chain of recombinant ClpP from E. coli (P0A6G7 15-207): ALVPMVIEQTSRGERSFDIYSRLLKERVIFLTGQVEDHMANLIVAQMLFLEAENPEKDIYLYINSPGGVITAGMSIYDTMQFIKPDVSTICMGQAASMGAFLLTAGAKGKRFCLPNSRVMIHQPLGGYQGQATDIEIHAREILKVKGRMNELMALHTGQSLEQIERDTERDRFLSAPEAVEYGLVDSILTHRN

Chain of mouse ClpP (O88696 53-272): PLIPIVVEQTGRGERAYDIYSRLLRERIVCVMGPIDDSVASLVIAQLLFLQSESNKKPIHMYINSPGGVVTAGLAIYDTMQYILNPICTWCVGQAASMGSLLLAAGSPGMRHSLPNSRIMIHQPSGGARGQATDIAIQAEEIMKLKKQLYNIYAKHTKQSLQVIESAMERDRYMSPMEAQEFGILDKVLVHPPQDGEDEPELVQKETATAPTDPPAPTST
Chain of human ClpP (Q16740 57-277): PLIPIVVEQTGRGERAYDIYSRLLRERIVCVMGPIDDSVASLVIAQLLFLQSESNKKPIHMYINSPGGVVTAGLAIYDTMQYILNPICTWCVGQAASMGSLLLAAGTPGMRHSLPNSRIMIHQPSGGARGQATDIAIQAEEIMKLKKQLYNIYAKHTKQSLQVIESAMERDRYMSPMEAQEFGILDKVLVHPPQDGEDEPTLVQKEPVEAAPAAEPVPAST

Compound: 1-(4-(3,4-dichlorophenyl)piperazin-1-yl)-2-((5-(trifluoromethyl)pyridin-2-yl)sulfonyl) propan-1-one [Compound 37]
- impact on chlamydiae (infectious progeny, IFU) ([1]; 50 μg/mL): remarkable impact
- bacterial death [2]: bacterial death was not observed
- toxicity towards HaCaT cells [3]: more tolerated
- bacterial death [4]: bacterial death was not observed
- CL(int) Mean [5]: 111.96 uL/(min*mg protein)
- CL(int,H) Mean [5]: 873.80 mL/(min*kg bodywgt.)
- T1/2 Mean [5]: 6.25 min

Compound: 2-bromoethylamine [Compound 21]
- bacterial death [2]: bacterial death was not observed
- bacterial death [4]: bacterial death was not observed

Compound: CC[C@H]1OC(=O)[C@H](C)[C@@H](O[C@H]2C[C@@](C)(OC)[C@@H](O)[C@H](C)O2)[C@H](C)[C@@H](O[C@@H]2O[C@H](C)C[C@H](N(C)C)[C@H]2O)[C@](C)(O)C[C@@H](C)CN(C)[C@H](C)[C@@H](O)[C@]1(C)O [Azithromycin]
- minimal chlamydicidal concentrations (MCCs) [6]: 4 µg/mL

Compound: CC(C)(C(=O)NCCSc1ccccc1Cl)S(=O)(=O)c1ccc(C(F)(F)F)cn1 [Compound 1]
- antibacterial activity against N. meningitidis [7]: 64 µg/mL
- fold less potent than ADEP1 [8]: 10-20 fold
- formation of infectious EBs [9]: drastic decrease
- antibacterial activity against H. influenzae [10]: 32 µg/mL

Compound: CC(C)(C(=O)NCCCc1ccccc1)S(=O)(=O)c1ccc(C(F)(F)F)cn1 [Compound 2]
- inhibitory activity against chlamydiae (Figure 5a) [1]: good inhibitory activity
- antibacterial activity against N. meningitidis [7]: 16 µg/mL
- fold less potent than ADEP1 [8]: 10-20 fold
- formation of infectious EBs [9]: drastic decrease
- antibacterial activity against H. influenzae [10]: 8 µg/mL
- activation of E. coli ClpP in an enzymatic assay [11]: activate

Compound: CC(C)(C(=O)NCCCc1ccccc1)S(=O)(=O)c1ccccc1 [Compound 9, 2-Methyl-N-(3-Phenylpropyl)-2-(phenylsulfonyl)propanamide]
- activation of chlamydial ClpP1, ClpP2 or the ClpP1/2 dimer [12]: some residual decomposition
- ClpP-dependent casein degradation in the absence of a chaperone [13]: little or no degradation

Compound: CC(C)(C(=O)NCCCc1ccccc1)S(=O)(=O)c1ccc(C(F)(F)F)cc1 [Compound 11, 2-Methyl-N-(3-Phenylpropyl)-2-((4-(trifluoromethyl)phenyl)sulfonyl)propanamide]
- impact on chlamydiae (infectious progeny, IFU) ([1]; 50 μg/mL): remarkable impact
- bacterial death [2]: bacterial death was not observed
- toxicity towards HeLa 229 cells [14]: presented toxicity
- activation of chlamydial ClpP1, ClpP2 or the ClpP1/2 dimer [12]: some residual decomposition
- activation of mouse ClpP [15]: activated
- toxicity against D. melanogaster (survival rate) [16]: did not show toxicity
- toxicity towards HaCaT cells [3]: presented toxicity
- bacterial death [4]: bacterial death was not observed
- activation of human ClpP [17]: activated
- CL(int,H) Mean [5]: 890.58 mL/(min*kg bodywgt.)
- ClpP-dependent casein degradation in the absence of a chaperone [13]: enabled some species of ClpP to degrade casein

Compound: CC(C)(C(=O)NCCSc1ccccc1Cl)S(=O)(=O)c1ccccc1 [Compound 16, N-(2-((2-chlorophenyl)thio)ethyl)-2-methyl-2-(phenylsulfonyl)propanamide]
- ClpP-dependent casein degradation in the absence of a chaperone [13]: little or no degradation

Compound: CC(C)(C(=O)NCCSc1ccc(Cl)cc1)S(=O)(=O)c1ccccc1 [Compound 17, N-(2-((4-Chlorophenyl)thio)ethyl)-2-methyl-2-(phenylsulfonyl)propanamide]
- ClpP-dependent casein degradation in the absence of a chaperone [13]: little or no degradation

Compound: CC(C)(C(=O)NCCSc1ccc(Cl)cc1)S(=O)(=O)c1ccc(C(F)(F)F)cn1 [Compound 20]
- toxicity against D. melanogaster (survival rate) [16]: did not show toxicity

Compound: CC(C)(C(=O)NCCOc1ccccc1)S(=O)(=O)c1ccc(C(F)(F)F)cc1 [Compound 24, 2-Methyl-N-(2-Phenoxyethyl)-2-))4-(trifluoromethyl)phenyl(sulfonyl(propenamide]
- impact on chlamydiae (infectious progeny, IFU) ([1]; 50 μg/mL): remarkable impact
- toxicity against D. melanogaster (survival rate) [16]: did not show toxicity
- toxicity towards HaCaT cells [3]: more tolerated
- CL(int,H) Mean [5]: 1840.91 mL/(min*kg bodywgt.)

Compound: CC(C)(C(=O)NCCOc1ccccc1)S(=O)(=O)c1ccc(C(F)(F)F)cn1 [Compound 25, 2-Methyl-N-(2-Phenoxyethyl)-2-))5-(trifluoromethyl)pyridin-2-yl(sulfonyl(propenamide]
- impact on chlamydiae (infectious progeny, IFU) ([1]; 50 μg/mL): remarkable impact
- bacterial death [2]: bacterial death was not observed
- bacterial death [4]: bacterial death was not observed
- CL(int,H) Mean [5]: 1461.60 mL/(min*kg bodywgt.)

Compound: CC(C)(C(=O)NCCOc1ccccc1Cl)S(=O)(=O)c1ccccc1 [Compound 26, N-(2-(2-Chlorophenoxy)ethyl)-2-methyl-2-(Phenylsulfonyl)propanamide]
- toxicity against D. melanogaster (survival rate) [16]: did not show toxicity

Compound: CC(C)(C(=O)NCCOc1ccccc1Cl)S(=O)(=O)c1ccc(C(F)(F)F)cn1 [Compound 28, N-(2-(2-Chlorophenoxy)ethyl)-2-methyl-2-((5-(trifluoromethyl)pyridin-2-yl)sulfonyl) propanamide]
- bacterial death [2]: bacterial death was not observed
- bacterial death [4]: bacterial death was not observed

Compound: Cc1ccccc1N1CCN(C(=O)C(C)(C)S(=O)(=O)c2ccc(C(F)(F)F)cn2)CC1 [Compound 35, 2-methyl-1-(4-(o-tolyl)piperazin-1-yl)-2-((5-(trifluoromethyl)pyridin-2-yl)sulfonyl)propan-1-one]
- impact on chlamydiae (infectious progeny, IFU) ([1]; 50 μg/mL): remarkable impact
- bacterial death [2]: bacterial death was not observed
- bacterial death [4]: bacterial death was not observed

Compound: CC(C)(C(=O)N1CCN(Cc2ccc(Cl)cc2)CC1)S(=O)(=O)c1ccc(C(F)(F)F)cn1 [Compound 40, 2-methyl-1-(4-(4-Chlorobenzyl)piperazin-1-yl)-2-((5-(trifluoromethyl)pyridin-2-yl)sulfonyl) propan-1-one]
- cell toxicity to host cells [18]: did not observe cell toxicity
- inclusion yields lower than the untreated cells ([1]; 12.5 μg/mL): around 60%
- impact on chlamydiae (infectious progeny, IFU) ([1]; 50 μg/mL): remarkable impact
- mechanism of action (bacteriostatic or bactericidal) ([1]; 50 μg/mL, washout experiment): bacteriostatic
- activity compared with penicillin ([1]; 40 at 50 μg/mL, penicillin at 5 U/mL ~ 3 μg/mL): on par with penicillin
- activity compared with spectinomycin ([1]; 40 at 50 μg/mL, spectinomycin at 128 μg/mL): superior activity than spectinomycin
- inhibitory activity against chlamydiae (Figure 5a) [1]: good inhibitory activity
- bacterial death [2]: bacterial death was not observed
- toxicity towards HeLa 229 cells [14]: not toxic
- activation of mouse ClpP [15]: did not activate
- toxicity against D. melanogaster (survival rate) [16]: did not show toxicity
- activation of E. coli ClpP [19]: strong activator
- bacterial death [4]: bacterial death was not observed
- activation of human ClpP [17]: did not activate
- ClpP-dependent casein degradation in the absence of a chaperone [13]: enabled some species of ClpP to degrade casein

Compound: CC(C)(C(=O)N1CCN(Cc2cccc(Cl)c2)CC1)S(=O)(=O)c1ccc(C(F)(F)F)cn1 [Compound 41, 2-methyl-1-(4-(3-chlorobenzyl)piperazin-1-yl)-2-((5-(trifluoromethyl)pyridin-2-yl)sulfonyl) propan-1-one]
- impact on chlamydiae (infectious progeny, IFU) ([1]; 50 μg/mL): remarkable impact
- toxicity against D. melanogaster (survival rate) [16]: did not show toxicity

Compound: Cc1ccc(CN2CCN(C(=O)C(C)(C)S(=O)(=O)c3ccc(C(F)(F)F)cn3)CC2)cc1 [Compound 42, 2-methyl-1-(4-(4-methylbenzyl)piperazin-1-yl)-2-((5-(trifluoromethyl)pyridin-2-yl)sulfonyl) propan-1-one]
- bacterial death [2]: bacterial death was not observed
- toxicity towards HaCaT cells [3]: more tolerated
- bacterial death [4]: bacterial death was not observed

Compound: C[C@H]1c2cccc(O)c2C(=O)C2=C(O)[C@]3(O)C(=O)C(C(N)=O)=C(O)[C@@H](N(C)C)[C@@H]3[C@@H](O)[C@@H]21.O [Doxycycline]
- minimal chlamydicidal concentrations (MCCs) [6]: 1 µg/mL

From PMC10353488 (Journal of medicinal chemistry, 2020)
